# Measurements as given in ChEMBL document CHEMBL1833814 (Bioorg Med Chem Lett, 2011).
# How the values were obtained:
# Fatty acid synthase [1] = target: Fatty acid synthase (Homo sapiens, UniProt P49327); experiment: Inhibition of human FAS assessed as synthesis of long chain fatty acids from malonyl CoA after 60 mins by fluorescence assay
# Procedure, shortened: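 FAS enzyme prepared from HeLa cells, in enzyme buffer (20 mM K phosphate, 1 mM EDTA, 1 mM DTT, 5% glycerol, pH 7.4). It was preincubated 60 min at 37 °C with compound (0.1% DMSO), 326 µM NADPH and 60 µM acetyl CoA in 100 mM K phosphate, 1 mM EDTA, 1 mM DTT, pH 7.0. The reaction was started with 200 µM malonyl CoA. NADPH consumption was read at 340 nm over 10 min, and the slope (Vmax) was taken.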
# [2] = Permeability across human Caco2 cells; type: ADME, cell-based; details: Caco-2, read-out: permeability
# Liver microsomes [3] = experiment: Metabolic stability in rat liver microsomes; type: ADME, Microsome
# Rattus norvegicus [4] = organism: Rattus norvegicus; experiment: Liver blood flow rat; type: ADME, organism-based
# Liver microsomes [5] = experiment: Metabolic stability in human liver microsomes; type: ADME, Microsome
# [6] = Plasma protein binding in rat; type: ADME, cell-free; details: read-out: PPB (converted)
# [7] = Clearance in iv dosed Han/Wistar rat; type: ADME, organism-based; details: in vivo
# Procedure, shortened: (§1)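 Male Han/Wistar rats were dosed intravenously.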
# [8] = Volume of distribution at steady state in iv dosed Han/Wistar rat; type: ADME, organism-based; details: in vivo, read-out: Vdss; procedure, shortened: as §1
# [9] = Aqueous solubility of compound at pH 7.4; type: physicochemical; details: buffer
# [10] = Half life in Han/Wistar rat at 4 mg/kg, po; type: ADME, organism-based; design: dose 4 mg/kg, route oral; details: in vivo
# Procedure, shortened: (§2)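 Male Han/Wistar rats were dosed orally. Compound levels were measured in plasma, and in brain and CSF at 2 h.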
# [11] = Tmax in Han/Wistar rat at 4 mg/kg, po; type: ADME, organism-based; design: dose 4 mg/kg, route oral; details: in vivo; procedure, shortened: as §2
# [12] = Cmax in Han/Wistar rat at 4 mg/kg, po; type: ADME, organism-based; design: dose 4 mg/kg, route oral; details: in vivo; procedure, shortened: as §2
# [13] = AUC (0 to infinity) in Han/Wistar rat at 4 mg/kg, po; type: ADME, organism-based; design: time infinity, dose 4 mg/kg, route oral; details: plasma; procedure, shortened: as §2
# [14] = Oral bioavailability in Han/Wistar rat at 4 mg/kg; type: ADME, organism-based; details: in vivo; procedure, shortened: as §2
# [15] = Drug level in Han/Wistar rat brain at 4 mg/kg, po after 2 hrs; type: ADME, organism-based; design: dose 4 mg/kg, route oral; details: read-out: Drug uptake; procedure, shortened: as §2
# [16] = Drug level in Han/Wistar rat cerebrospinal fluid at 4 mg/kg, po after 2 hrs; type: ADME, organism-based; design: dose 4 mg/kg, route oral; details: read-out: Drug uptake; procedure, shortened: as §2
# Homo sapiens = organism: Homo sapiens; experiment: Liver blood flow human; type: ADME, organism-based
# Fatty acid synthase [17] = target: Fatty acid synthase (Mus musculus, UniProt P19096); experiment: Inhibition of FAS in mouse N42 cells assessed as [14C]-acetate incorporation after 4 hrs by scintillation counting; type: cell-based
# Procedure, shortened: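 Immortalized clonal neuronal mouse hypothalamic N-42 cells were exposed to compound for 60 min at 37 °C, then to 14C-acetate (10^6 dpm) for 4 h at 37 °C. Lipids were extracted with chloroform/methanol and the lower phase was evaporated. Incorporated radioactivity was measured by scintillation counting.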
# Rattus norvegicus [18] = organism: Rattus norvegicus; experiment: Binding affinity to rat central imidazoline I2 receptor at 10 uM by radioligand binding assay
# [19] = target: Alpha-1A adrenergic receptor (Rattus norvegicus) (UniProt P43140); experiment: Binding affinity to rat adrenergic alpha1A receptor at 10 uM by radioligand binding assay
# Rattus norvegicus [20] = organism: Rattus norvegicus; experiment: Binding affinity to rat rolipram binding site at 10 uM by radioligand binding assay
# [21] = target: Histamine H1 receptor (Homo sapiens) (UniProt P35367); experiment: Binding affinity to human histamine H1 receptor at 10 uM by radioligand binding assay
# Histamine H1 receptor (Homo sapiens), sequence (P35367 whole entry): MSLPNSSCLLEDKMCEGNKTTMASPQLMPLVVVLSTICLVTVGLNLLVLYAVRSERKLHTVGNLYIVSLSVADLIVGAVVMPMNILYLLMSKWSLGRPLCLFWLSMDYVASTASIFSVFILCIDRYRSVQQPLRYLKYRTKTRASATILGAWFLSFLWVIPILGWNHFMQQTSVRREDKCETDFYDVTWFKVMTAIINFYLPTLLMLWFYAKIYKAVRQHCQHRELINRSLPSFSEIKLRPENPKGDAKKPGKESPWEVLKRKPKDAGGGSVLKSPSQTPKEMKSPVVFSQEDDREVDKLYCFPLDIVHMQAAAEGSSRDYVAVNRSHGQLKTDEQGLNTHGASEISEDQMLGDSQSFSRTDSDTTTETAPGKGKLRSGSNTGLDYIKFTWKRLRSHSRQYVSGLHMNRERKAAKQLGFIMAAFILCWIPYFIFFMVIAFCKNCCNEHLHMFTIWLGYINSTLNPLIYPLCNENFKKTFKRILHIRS
# Rattus norvegicus [22] = organism: Rattus norvegicus; experiment: Binding affinity to rat sigma 2 receptor at 10 uM by radioligand binding assay
# Rattus norvegicus [23] = organism: Rattus norvegicus; experiment: Binding affinity to rat ATP-sensitive potassium channel at 10 uM by radioligand binding assay
# [24] = target: Muscarinic acetylcholine receptor M2 (Homo sapiens) (UniProt P08172); experiment: Binding affinity to human muscarinic M2 receptor at 10 uM by radioligand binding assay
# [25] = target: Adenosine receptor A2a (Homo sapiens) (UniProt P29274); experiment: Binding affinity to human adenosine A2A receptor at 10 uM by radioligand binding assay
# Adenosine receptor A2a (Homo sapiens), sequence (P29274 whole entry): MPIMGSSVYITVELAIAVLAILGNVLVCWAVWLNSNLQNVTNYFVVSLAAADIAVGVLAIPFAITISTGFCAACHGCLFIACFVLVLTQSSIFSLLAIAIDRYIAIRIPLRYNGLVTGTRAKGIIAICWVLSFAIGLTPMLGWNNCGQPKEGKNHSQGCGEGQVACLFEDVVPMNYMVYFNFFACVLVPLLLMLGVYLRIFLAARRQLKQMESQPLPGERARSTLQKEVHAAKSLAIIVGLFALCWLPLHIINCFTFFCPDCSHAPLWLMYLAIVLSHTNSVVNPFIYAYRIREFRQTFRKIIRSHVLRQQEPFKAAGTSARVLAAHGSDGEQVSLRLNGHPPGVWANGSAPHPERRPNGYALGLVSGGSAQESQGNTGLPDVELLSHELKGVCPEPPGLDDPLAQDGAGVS
# [26] = target: Sodium-dependent noradrenaline transporter (Homo sapiens) (UniProt P23975); experiment: Binding affinity to human NET at 10 uM by radioligand binding assay
# [27] = target: Acetylcholine receptor subunit alpha (Homo sapiens) (UniProt P02708); experiment: Binding affinity to human bungrotoxin binding site of nicotinic acetylcholine receptor alpha1 at 10 uM by radioligand binding assay
# [28] = target: Prostaglandin E2 receptor EP4 subtype (Homo sapiens) (UniProt P35408); experiment: Binding affinity to human EP4 receptor at 10 uM by radioligand binding assay
# Rattus norvegicus [29] = organism: Rattus norvegicus; experiment: Binding affinity to rat GABA-A receptor at 10 uM by radioligand binding assay
# [30] = target: D(1A) dopamine receptor (Homo sapiens) (UniProt P21728); experiment: Binding affinity to human dopamine D1 receptor at 10 uM by radioligand binding assay
# Rattus norvegicus [31] = organism: Rattus norvegicus; experiment: Binding affinity to rat dihydropyridine binding site of calcium channel L-type at 10 uM by radioligand binding assay
# Mus musculus = organism: Mus musculus; experiment: Binding affinity to mouse phorbol ester receptor at 10 uM by radioligand binding assay
# [32] = target: D(2) dopamine receptor (Homo sapiens) (UniProt P14416); experiment: Binding affinity to human dopamine D2short receptor at 10 uM by radioligand binding assay
# [33] = target: Alpha-1B adrenergic receptor (Rattus norvegicus) (UniProt P15823); experiment: Binding affinity to rat adrenergic Alpha-1B receptor at 10 uM by radioligand binding assay
# Alpha-1B adrenergic receptor (Rattus norvegicus), sequence (P15823 whole entry): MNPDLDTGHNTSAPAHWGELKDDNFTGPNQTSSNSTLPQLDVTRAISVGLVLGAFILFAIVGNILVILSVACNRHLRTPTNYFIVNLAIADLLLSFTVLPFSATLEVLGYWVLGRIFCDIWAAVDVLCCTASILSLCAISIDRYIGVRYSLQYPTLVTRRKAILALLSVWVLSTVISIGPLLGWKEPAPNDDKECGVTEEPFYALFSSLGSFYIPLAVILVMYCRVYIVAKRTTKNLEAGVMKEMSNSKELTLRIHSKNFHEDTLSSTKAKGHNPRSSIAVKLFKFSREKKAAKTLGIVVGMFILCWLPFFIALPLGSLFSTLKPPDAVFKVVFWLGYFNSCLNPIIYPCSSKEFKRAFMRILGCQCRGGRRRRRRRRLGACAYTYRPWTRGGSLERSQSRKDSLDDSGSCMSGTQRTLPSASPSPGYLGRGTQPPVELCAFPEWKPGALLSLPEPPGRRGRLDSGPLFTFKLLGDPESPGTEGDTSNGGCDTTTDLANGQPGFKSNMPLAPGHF
# [34] = target: Beta-1 adrenergic receptor (Homo sapiens) (UniProt P08588); experiment: Binding affinity to human beta1 adrenergic receptor at 10 uM by radioligand binding assay
# Beta-1 adrenergic receptor (Homo sapiens), sequence (P08588 whole entry, looked up): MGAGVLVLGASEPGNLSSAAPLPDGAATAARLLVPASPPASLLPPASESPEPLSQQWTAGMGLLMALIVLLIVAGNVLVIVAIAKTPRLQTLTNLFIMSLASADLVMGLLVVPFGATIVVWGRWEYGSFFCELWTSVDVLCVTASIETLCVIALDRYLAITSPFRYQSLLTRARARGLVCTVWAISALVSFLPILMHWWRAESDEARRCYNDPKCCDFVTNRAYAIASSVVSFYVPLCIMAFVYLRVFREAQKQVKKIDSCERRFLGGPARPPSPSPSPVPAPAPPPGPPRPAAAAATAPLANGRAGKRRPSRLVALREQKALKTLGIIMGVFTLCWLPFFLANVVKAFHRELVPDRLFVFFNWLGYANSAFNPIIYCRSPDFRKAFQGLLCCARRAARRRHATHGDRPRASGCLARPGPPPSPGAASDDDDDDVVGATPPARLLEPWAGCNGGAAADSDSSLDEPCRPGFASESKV
# Rattus norvegicus [35] = organism: Rattus norvegicus; experiment: Binding affinity to rat agonist site of GABA-A receptor at 10 uM by radioligand binding assay
# [36] = target: Alpha-2A adrenergic receptor (Homo sapiens) (UniProt P08913); experiment: Binding affinity to human adrenergic alpha2A receptor at 10 uM by radioligand binding assay
# Rattus norvegicus [37] = organism: Rattus norvegicus; experiment: Binding affinity to rat sodium channel site 2 at 10 uM by radioligand binding assay
# [38] = target: Mu-type opioid receptor (Homo sapiens) (UniProt P35372); experiment: Binding affinity to human MOP receptor at 10 uM by radioligand binding assay
# [39] = target: Beta-2 adrenergic receptor (Homo sapiens) (UniProt P07550); experiment: Binding affinity to human adrenergic beta2 receptor at 10 uM by radioligand binding assay
# [40] = target: Pyroglutamylated RF-amide peptide receptor (Homo sapiens) (UniProt Q96P65); experiment: Binding affinity to human GPR103 receptor at 10 uM by radioligand binding assay
# [41] = target: Glutamate NMDA receptor (Rattus norvegicus) (UniProt P35439+Q00959+Q00960+Q00961+Q62645+Q8VHN2+Q9R1M7); experiment: Binding affinity to rat NMDA receptor at 10 uM by radioligand binding assay; type: protein-complex assay
# [42] = target: Sigma non-opioid intracellular receptor 1 (Homo sapiens) (UniProt Q99720); experiment: Binding affinity to human sigma 1 receptor at 10 uM by radioligand binding assay
# hERG (KCNH2) = hERG (KCNH2) (Homo sapiens, UniProt Q12809); experiment: Binding affinity to human ERG at 10 uM by radioligand binding assay
# [43] = target: Muscarinic acetylcholine receptor M3 (Homo sapiens) (UniProt P20309); experiment: Binding affinity to human muscarinic M3 receptor at 10 uM by radioligand binding assay
# Muscarinic acetylcholine receptor M3 (Homo sapiens), sequence (P20309 whole entry, looked up): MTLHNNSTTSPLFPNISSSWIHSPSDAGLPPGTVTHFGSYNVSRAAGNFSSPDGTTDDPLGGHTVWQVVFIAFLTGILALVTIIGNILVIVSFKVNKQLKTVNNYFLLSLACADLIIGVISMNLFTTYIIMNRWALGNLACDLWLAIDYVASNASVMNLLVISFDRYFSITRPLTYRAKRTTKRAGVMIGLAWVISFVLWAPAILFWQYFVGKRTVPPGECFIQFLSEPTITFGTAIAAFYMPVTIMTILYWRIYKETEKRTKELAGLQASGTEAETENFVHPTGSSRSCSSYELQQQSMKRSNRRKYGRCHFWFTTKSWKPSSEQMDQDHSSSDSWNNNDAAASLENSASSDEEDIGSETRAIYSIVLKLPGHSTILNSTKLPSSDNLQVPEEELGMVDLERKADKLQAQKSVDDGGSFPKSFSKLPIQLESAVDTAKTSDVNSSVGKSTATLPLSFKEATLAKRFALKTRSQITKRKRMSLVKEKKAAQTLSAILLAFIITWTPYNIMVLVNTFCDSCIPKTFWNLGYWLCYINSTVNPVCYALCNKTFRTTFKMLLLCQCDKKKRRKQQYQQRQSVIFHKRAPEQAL
# [44] = target: Adenosine receptor A1 (Homo sapiens) (UniProt P30542); experiment: Binding affinity to human adenosine A1 receptor at 10 uM by radioligand binding assay
# Cytochrome P450 1A2 = Cytochrome P450 1A2 (Homo sapiens, UniProt P05177); experiment: Inhibition of human CYP1A2; type: ADME
# Cytochrome P450 2C9 = Cytochrome P450 2C9 (Homo sapiens, UniProt P11712); experiment: Inhibition of human CYP2C9; type: ADME
# Cytochrome P450 2C19 = Cytochrome P450 2C19 (Homo sapiens, UniProt P33261); experiment: Inhibition of human CYP2C19; type: ADME
# Cytochrome P450 2D6 = Cytochrome P450 2D6 (Homo sapiens, UniProt P10635); experiment: Inhibition of human CYP2D6; type: ADME
# Cytochrome P450 3A4 = Cytochrome P450 3A4 (Homo sapiens, UniProt P08684); experiment: Inhibition of human CYP3A4; type: ADME
# U937 (Homo sapiens) = experiment: Cytotoxicity against human U937 cells up to 30 uM by LDH release assay
# Fatty acid synthase (Homo sapiens, UniProt P49327), sequence (P49327 whole entry): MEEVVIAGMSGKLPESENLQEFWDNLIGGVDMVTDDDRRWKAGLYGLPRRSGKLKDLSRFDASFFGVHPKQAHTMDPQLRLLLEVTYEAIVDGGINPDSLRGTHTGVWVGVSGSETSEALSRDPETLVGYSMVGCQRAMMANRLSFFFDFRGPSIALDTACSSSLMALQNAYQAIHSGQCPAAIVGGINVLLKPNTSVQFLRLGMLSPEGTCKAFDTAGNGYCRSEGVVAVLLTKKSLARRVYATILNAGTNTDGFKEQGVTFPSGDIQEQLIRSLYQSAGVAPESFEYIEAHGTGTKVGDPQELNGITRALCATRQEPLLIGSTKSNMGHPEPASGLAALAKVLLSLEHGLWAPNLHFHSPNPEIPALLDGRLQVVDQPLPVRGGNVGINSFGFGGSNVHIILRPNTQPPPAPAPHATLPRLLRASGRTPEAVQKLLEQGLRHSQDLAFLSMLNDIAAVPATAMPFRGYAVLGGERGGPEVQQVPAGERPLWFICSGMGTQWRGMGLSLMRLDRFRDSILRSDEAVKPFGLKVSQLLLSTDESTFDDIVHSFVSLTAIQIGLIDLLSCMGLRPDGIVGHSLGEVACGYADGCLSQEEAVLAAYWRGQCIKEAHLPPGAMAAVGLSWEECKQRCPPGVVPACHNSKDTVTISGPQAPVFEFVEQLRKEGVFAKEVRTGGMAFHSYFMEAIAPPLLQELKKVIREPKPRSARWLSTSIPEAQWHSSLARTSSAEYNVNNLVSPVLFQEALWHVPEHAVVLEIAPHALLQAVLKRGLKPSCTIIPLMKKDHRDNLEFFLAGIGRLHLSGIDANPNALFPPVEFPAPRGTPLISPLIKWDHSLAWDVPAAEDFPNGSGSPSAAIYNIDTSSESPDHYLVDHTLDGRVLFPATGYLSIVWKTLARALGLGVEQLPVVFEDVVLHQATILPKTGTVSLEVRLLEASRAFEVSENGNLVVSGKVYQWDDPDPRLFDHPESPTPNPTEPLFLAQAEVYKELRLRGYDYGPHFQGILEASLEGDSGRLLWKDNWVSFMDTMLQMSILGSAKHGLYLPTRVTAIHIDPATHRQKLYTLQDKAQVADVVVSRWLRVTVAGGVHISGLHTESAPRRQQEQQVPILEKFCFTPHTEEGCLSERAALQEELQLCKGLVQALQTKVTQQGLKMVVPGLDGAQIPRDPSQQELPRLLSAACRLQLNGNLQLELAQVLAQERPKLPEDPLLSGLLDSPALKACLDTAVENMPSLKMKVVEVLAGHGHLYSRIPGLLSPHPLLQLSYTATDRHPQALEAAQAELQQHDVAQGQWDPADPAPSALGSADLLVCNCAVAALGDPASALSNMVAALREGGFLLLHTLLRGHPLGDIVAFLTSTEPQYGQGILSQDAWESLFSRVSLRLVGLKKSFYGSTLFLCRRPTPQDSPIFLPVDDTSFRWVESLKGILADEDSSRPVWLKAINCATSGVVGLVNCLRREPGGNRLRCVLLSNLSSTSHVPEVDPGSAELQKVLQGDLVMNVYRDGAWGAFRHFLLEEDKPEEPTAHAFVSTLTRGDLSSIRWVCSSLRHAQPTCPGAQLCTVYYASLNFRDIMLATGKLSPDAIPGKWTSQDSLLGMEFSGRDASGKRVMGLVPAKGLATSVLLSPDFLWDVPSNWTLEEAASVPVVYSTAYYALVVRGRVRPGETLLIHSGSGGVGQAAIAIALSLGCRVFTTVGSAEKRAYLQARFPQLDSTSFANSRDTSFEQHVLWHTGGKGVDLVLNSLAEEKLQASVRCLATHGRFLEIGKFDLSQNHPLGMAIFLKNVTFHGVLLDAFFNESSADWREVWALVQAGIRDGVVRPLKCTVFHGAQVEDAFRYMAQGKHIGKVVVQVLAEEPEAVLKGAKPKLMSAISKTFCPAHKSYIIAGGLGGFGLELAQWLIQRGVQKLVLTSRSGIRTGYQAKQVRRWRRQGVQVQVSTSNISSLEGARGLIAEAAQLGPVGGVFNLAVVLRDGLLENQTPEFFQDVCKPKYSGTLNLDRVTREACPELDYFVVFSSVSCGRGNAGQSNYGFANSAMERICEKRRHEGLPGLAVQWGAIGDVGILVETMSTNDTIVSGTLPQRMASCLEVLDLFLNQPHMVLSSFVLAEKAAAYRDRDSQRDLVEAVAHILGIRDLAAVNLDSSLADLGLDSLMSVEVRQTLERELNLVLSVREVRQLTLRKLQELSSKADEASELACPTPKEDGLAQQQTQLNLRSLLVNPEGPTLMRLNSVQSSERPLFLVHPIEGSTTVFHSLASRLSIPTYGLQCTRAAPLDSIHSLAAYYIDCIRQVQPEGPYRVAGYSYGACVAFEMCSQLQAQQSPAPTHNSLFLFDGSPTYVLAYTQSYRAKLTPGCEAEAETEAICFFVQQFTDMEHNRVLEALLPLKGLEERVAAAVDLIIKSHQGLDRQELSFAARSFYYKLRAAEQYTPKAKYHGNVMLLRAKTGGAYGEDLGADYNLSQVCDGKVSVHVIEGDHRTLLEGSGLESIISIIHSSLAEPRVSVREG
smiles,measurement,setting,value
COCC(=O)N[C@H]1CC[C@@H](C(=O)N(C)c2ccc(-c3nc4ccccc4o3)cc2)C1,IC50,Fatty acid synthase [1],910 nM
CC(C)C(=O)N[C@H]1CC[C@@H](C(=O)N(C)c2ccc(-c3ccccc3)cc2)C1,IC50,Fatty acid synthase [1],420 nM
CN(C)C(=O)N[C@H]1CC[C@@H](C(=O)N(C)c2ccc(-c3nc4ccccc4o3)cc2)C1,IC50,Fatty acid synthase [1],280 nM
CCC(=O)N[C@@H]1CC[C@H](C(=O)N(C)c2ccc(-c3nc4ccccc4o3)cc2)C1 [BI 99990],IC50,Fatty acid synthase [1],> 3000 nM
CN(C)CCCCCC(=O)N[C@H]1CC[C@@H](C(=O)N(C)c2ccc(-c3nc4ccccc4[nH]3)cc2)C1,IC50,Fatty acid synthase [1],700 nM
CC(=O)N[C@H]1CC[C@@H](C(=O)N(C)c2ccc(-c3nc4ccccc4o3)cc2)C1,IC50,Fatty acid synthase [1],200 nM
CCC(=O)N[C@H]1CC[C@@H](C(=O)N(C)c2ccc(-c3nc4ccccc4o3)cc2)C1 [BI 99179],Papp,[2],94 ×10⁻⁶ cm/s
same,Stability,Liver microsomes [3],Stable
same,QH,Rattus norvegicus [4],< 27%
same,Stability,Liver microsomes [5],Stable
same,fraction unbound,[6],0.024
same,clearance,[7],8.2 mL/min/kg
same,Vd,[8],1.6 L/kg
same,solubility,[9],5 µg/mL
same,half-life,[10],3 h
same,Tmax,[11],0.5 h
same,Cmax,[12],2110 nM
same,AUC(0-inf),[13],9.35 µM·h
same,bioavailability,[14],46%
same,concentration at 2 h,[15],1300 nM
same,concentration at 2 h,[16],50 nM
same,QH,Homo sapiens,< 26%
same,IC50,Fatty acid synthase [1],79 nM
same,IC50,Fatty acid synthase [17],600 nM
same,inhibition,Rattus norvegicus [18],19%
same,inhibition,[19],17%
same,inhibition,Rattus norvegicus [20],17%
same,inhibition,[21],13%
same,inhibition,Rattus norvegicus [22],13%
same,inhibition,Rattus norvegicus [23],12%
same,inhibition,[24],10%
same,inhibition,[25],10%
same,inhibition,[26],9%
same,inhibition,[27],9%
same,inhibition,[28],9%
same,inhibition,Rattus norvegicus [29],8%
same,inhibition,[30],7%
same,inhibition,Rattus norvegicus [31],7%
same,inhibition,Mus musculus,6%
same,inhibition,[32],5%
same,inhibition,[33],4%
same,inhibition,[34],4%
same,inhibition,Rattus norvegicus [35],4%
same,inhibition,[36],2%
same,inhibition,Rattus norvegicus [37],1%
same,inhibition,[38],0%
same,inhibition,[39],0%
same,inhibition,[40],-1%
same,inhibition,[41],-1%
same,inhibition,[42],-2%
same,inhibition at 10 µM,hERG (KCNH2),-5%
same,inhibition,[43],-6%
same,inhibition,[44],-7%
same,IC50,Cytochrome P450 1A2,> 10000 nM
same,IC50,Cytochrome P450 2C9,> 10000 nM
same,IC50,Cytochrome P450 2C19,> 10000 nM
same,IC50,Cytochrome P450 2D6,> 10000 nM
same,IC50,Cytochrome P450 3A4,> 10000 nM
same,Activity,U937 (Homo sapiens),Non-toxic
C/C=C/C/C=C/CCC(=O)[C@H]1O[C@H]1C(N)=O [CERULENIN],IC50,Fatty acid synthase [1],5800 nM
CCNC(=O)N[C@H]1CC[C@@H](C(=O)N(C)c2ccc(-c3nc4ccccc4n3C)cc2)C1,IC50,Fatty acid synthase [1],1400 nM
CN(C(=O)[C@@H]1CC[C@H](NC(=O)C(F)F)C1)c1ccc(-c2nc3ccccc3o2)cc1,IC50,Fatty acid synthase [1],270 nM
CC(C)C(=O)N[C@H]1CC[C@@H](C(=O)N(C)c2ccc(-c3nc4ccccc4[nH]3)cc2)C1,IC50,Fatty acid synthase [1],1500 nM
CCCC(=O)N[C@H]1CC[C@@H](C(=O)N(C)c2ccc(-c3nc4ccccc4o3)cc2)C1,IC50,Fatty acid synthase [1],420 nM
CN(C)CCCCCC(=O)N[C@H]1CC[C@@H](C(=O)N(C)c2ccc(-c3nc4ccccc4o3)cc2)C1,IC50,Fatty acid synthase [1],580 nM
